Experiment [1] addresses Acetylcholinesterase (Electrophorus electricus, UniProt O42275). Nature of the experiment: Inhibition of electric eel AChE using acetylthiocholine iodide as substrate preincubated for 20 mins followed by substrate addition by DTNB reagent based Ellman's method. A general note: In Ellman's method for cholinesterases, released thiocholine reacts with DTNB.
Experiment [2] deals with Amyloid-beta precursor protein (Homo sapiens, UniProt P05067). Nature of the experiment: Inhibition of amyloid beta 40 peptide (unknown origin) aggregation incubated for 2 hr by ThT fluorescence based spectrofluorimetric analysis. The procedure, abridged: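 Aβ40 peptide aggregation enhanced with 2% HFIP; thioflavin T fluorescence read-out; run in triplicate.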
Experiment [3] has as its target Cholinesterase (Homo sapiens, UniProt P06276). Nature of the experiment: Inhibition of human recombinant BChE using acetylthiocholine iodide as substrate preincubated for 20 mins followed by substrate addition by DTNB reagent based Ellman's method. The procedure, abridged: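 Human BChE was assayed by the Ellman spectrophotometric method. IC50 values are means of three independent experiments, each run in triplicate.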

In experiment [4] the target is Acetylcholinesterase (Homo sapiens, UniProt P22303). Description: Inhibition of human recombinant AChE using acetylthiocholine iodide as substrate preincubated for 20 mins followed by substrate addition by DTNB reagent based Ellman's method.
In experiment [5] the target is T1, Microtubule-associated protein tau (Homo sapiens, UniProt P10636). Description: Inhibition of tau (unknown origin) aggregation expressed in Escherichia coli BL21 (DE3). The procedure, abridged:
(§1)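 E. coli BL21(DE3) carrying pTARA (T7 RNA polymerase under PBAD) and pRKT42 (four-repeat tau) grown at 37 °C in M9 with 0.5% glucose, antibiotics and 250 μM ThS to OD600 0.6. […] ThS fluorescence ex 430/em 485 nm, normalized to tau-expressing cells (100%) and non-expressing cells (0%); OD600 checked for growth.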
Target sequence in this assay (P10636 whole entry): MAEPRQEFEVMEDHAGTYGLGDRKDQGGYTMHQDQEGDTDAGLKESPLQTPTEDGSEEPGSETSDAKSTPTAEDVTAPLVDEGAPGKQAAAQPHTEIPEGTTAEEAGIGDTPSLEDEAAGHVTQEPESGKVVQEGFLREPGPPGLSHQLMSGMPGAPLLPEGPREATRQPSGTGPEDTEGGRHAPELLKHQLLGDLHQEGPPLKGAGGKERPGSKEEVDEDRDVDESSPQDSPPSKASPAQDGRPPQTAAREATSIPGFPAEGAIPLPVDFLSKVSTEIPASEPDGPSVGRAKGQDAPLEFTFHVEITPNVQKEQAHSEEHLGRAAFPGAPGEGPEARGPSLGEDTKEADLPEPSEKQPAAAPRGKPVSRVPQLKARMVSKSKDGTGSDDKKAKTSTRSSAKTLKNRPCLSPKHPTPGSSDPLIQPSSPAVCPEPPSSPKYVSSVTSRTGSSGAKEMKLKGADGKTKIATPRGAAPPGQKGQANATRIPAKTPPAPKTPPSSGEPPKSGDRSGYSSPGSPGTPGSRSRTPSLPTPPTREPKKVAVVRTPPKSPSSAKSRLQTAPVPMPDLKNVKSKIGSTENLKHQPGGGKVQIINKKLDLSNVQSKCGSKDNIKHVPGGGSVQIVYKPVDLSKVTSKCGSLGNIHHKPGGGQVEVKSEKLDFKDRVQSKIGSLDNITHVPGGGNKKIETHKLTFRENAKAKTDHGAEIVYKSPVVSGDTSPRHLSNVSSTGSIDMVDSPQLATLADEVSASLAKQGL

For experiment [6], the target named is Cholinesterase (Equus caballus, UniProt P81908). Description: Inhibition of equine serum BChE using butyrylthiocholine iodide as substrate preincubated for 20 mins followed by substrate addition by DTNB reagent based Ellman's method. The format is cell-free.
The target of experiment [7] is T1, Microtubule-associated protein tau. Nature of the experiment: Inhibition of tau (unknown origin) aggregation expressed in Escherichia coli BL21 (DE3) at 10 uM relative to control. Put shortly:
as §1
Target sequence in this assay (P10636 whole entry): as above

Experiment [8] shares this target. Nature of the experiment: Inhibition of PHF6 peptide (unknown origin) aggregation at 10 uM measured after 3 hrs by thioflavin T fluorescence based fluorimetric analysis relative to control.
Target sequence in this assay (P10636 whole entry, looked up): as the sequence (P10636 whole entry) above

A value given as a limit tells only on which side of the number the result lay.

Amyloid-beta precursor protein, sequence (P05067 whole entry): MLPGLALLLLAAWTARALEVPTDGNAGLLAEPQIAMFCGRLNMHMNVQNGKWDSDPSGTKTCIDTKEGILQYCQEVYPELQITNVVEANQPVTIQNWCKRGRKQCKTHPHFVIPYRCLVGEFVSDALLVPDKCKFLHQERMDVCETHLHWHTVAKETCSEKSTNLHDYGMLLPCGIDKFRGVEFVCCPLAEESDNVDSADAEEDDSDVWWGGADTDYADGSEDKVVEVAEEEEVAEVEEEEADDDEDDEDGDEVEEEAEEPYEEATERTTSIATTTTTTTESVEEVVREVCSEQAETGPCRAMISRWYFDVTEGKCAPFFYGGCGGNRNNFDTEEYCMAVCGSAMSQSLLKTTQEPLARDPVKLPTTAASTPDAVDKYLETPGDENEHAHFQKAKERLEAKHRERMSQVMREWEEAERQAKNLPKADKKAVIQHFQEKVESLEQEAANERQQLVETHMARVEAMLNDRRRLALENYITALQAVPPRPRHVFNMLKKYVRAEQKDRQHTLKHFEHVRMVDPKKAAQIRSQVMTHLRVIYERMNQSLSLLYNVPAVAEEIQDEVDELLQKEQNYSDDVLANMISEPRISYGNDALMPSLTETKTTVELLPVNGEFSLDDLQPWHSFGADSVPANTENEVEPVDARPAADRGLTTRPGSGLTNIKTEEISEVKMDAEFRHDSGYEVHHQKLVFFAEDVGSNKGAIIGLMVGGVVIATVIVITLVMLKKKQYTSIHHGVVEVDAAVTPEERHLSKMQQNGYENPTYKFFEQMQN
Cholinesterase (Equus caballus, UniProt P81908), sequence (P81908 whole entry): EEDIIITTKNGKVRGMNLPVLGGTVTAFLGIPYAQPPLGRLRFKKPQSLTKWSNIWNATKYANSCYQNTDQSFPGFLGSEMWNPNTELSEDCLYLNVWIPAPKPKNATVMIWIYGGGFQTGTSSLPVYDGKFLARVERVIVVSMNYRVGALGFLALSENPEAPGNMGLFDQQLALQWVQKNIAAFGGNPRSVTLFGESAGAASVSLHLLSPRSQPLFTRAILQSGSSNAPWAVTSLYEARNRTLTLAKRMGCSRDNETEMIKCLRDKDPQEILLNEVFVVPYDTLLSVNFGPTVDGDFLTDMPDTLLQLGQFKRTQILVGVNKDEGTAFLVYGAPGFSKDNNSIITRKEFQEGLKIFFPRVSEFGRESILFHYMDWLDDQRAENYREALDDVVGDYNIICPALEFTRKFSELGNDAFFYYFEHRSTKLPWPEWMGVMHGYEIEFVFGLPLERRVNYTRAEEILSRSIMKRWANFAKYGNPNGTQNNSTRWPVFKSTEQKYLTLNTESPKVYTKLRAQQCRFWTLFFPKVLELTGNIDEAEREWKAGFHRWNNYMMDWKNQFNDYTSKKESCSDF
Acetylcholinesterase (Homo sapiens, UniProt P22303), sequence (P22303 whole entry): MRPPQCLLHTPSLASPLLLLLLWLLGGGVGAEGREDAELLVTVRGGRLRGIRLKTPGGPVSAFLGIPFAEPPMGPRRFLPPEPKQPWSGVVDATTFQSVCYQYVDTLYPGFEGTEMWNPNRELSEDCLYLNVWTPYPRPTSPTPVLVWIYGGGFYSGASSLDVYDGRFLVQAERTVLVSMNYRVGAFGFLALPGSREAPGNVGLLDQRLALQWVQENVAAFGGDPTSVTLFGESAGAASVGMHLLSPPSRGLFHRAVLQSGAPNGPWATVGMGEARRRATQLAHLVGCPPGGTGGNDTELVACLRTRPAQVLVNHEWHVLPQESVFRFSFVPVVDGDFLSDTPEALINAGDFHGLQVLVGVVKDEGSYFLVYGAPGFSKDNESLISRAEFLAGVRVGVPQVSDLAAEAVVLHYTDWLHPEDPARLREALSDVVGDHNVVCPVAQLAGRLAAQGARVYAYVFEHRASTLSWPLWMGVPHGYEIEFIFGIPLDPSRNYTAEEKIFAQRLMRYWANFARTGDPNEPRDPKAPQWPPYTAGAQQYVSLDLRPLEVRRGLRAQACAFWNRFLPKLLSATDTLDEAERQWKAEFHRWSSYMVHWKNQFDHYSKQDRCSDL
Acetylcholinesterase (Electrophorus electricus, UniProt O42275), sequence (O42275 whole entry): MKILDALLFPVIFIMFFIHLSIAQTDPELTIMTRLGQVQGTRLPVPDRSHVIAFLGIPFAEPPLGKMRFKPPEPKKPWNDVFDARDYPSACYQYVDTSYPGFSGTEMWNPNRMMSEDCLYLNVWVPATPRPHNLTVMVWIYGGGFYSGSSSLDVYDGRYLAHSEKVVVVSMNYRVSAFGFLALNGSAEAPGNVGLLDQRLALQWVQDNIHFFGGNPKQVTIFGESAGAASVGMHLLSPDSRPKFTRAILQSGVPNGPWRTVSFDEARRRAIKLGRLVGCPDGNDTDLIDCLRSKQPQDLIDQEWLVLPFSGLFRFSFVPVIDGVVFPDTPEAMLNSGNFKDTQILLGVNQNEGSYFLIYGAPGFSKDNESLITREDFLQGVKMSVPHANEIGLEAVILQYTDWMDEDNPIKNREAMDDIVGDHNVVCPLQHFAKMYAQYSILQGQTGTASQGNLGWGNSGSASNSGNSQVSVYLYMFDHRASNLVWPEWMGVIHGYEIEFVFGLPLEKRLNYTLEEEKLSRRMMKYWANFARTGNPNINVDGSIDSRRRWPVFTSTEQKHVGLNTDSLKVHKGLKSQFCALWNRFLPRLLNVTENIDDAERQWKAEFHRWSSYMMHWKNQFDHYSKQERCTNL
Cholinesterase (Homo sapiens, UniProt P06276), sequence (P06276 whole entry): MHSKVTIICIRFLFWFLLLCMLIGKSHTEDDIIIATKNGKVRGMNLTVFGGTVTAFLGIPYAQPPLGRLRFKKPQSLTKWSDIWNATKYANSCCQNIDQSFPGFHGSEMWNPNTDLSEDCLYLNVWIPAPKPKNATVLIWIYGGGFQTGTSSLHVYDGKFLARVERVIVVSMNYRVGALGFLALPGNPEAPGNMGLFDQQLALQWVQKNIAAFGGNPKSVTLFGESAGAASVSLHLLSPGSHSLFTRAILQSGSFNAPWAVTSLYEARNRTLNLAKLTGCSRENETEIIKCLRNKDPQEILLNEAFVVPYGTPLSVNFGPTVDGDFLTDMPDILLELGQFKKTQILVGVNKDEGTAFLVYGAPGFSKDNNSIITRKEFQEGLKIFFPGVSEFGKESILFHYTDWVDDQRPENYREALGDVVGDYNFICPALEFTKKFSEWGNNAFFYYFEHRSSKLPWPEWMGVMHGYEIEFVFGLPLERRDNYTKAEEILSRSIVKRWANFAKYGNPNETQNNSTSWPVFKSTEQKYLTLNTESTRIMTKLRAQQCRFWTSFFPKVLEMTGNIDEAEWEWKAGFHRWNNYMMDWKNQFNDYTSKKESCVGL

Consider `COc1ccc2sc3c([N+](=O)[O-])ccc(NCC[C@@H]4CCCN5CCCC[C@H]45)c3c(=O)c2c1`, for which the IC50 worked out at 2.3 µM on Acetylcholinesterase [1]; 9.1 µM in experiment [2]; 1.82 µM on Cholinesterase [3]; 4.75 µM at Acetylcholinesterase [4]; 6.9 µM in experiment [5]; 0.15 µM against Cholinesterase [6].

As for `COc1ccc2sc3c(N)ccc(NCC[C@@H]4CCCN5CCCC[C@H]45)c3c(=O)c2c1`, the IC50 on Acetylcholinesterase [1] came to 1.9 µM; in experiment [2] it was 13 µM; on Cholinesterase [3], 0.99 µM; on Acetylcholinesterase [4] it was 2.4 µM; against Cholinesterase [6] it was 0.15 µM. The molecule further displayed an inhibition in experiment [7] of 33%.

Regarding `Cc1ccc(NCCCSC[C@@H]2CCCN3CCCC[C@H]23)c2c(=O)c3ccccc3sc12`, the half-maximal inhibitory concentration (IC50) is 0.18 µM against Acetylcholinesterase [1]; 4.3 µM in experiment [2]; 0.007 µM on Cholinesterase [3]; 7.84 µM at Acetylcholinesterase [4]; 20 µM in experiment [5]; 0.088 µM at Cholinesterase [6].

Consider `COc1ccc2sc3c([N+](=O)[O-])ccc(NC[C@@H]4CCCN5CCCC[C@H]45)c3c(=O)c2c1`, for which the midpoint of inhibition in experiment [2], the IC50, lay at 11 µM. The inhibition in experiment [7] was 32%.

On to `COc1ccc2sc3c(C)ccc(NCC[C@@H]4CCCN5CCCC[C@H]45)c3c(=O)c2c1`, for which the IC50 on Acetylcholinesterase [1] stood at 5.1 µM; in experiment [2], 2.4 µM; on Cholinesterase [3], 0.71 µM; on Acetylcholinesterase [4], 3.59 µM; in experiment [5], 14 µM; at Cholinesterase [6], 0.14 µM.

The molecule `CCCN(SC[C@H]1CCCN2CCCC[C@H]12)C1=C(Cl)C(=O)c2ccccc2C1=O` displayed an IC50 in experiment [2] of 61 µM.

In the case of `Cc1ccc(NCCC[C@@H]2CCCN3CCCC[C@H]23)c2c(=O)c3ccccc3oc12`, the IC50 against Acetylcholinesterase [1] was 0.14 µM; in experiment [2], 13 µM; on Cholinesterase [3] it was 0.3 µM; on Acetylcholinesterase [4] it was 8.81 µM; in experiment [5], 23 µM; on Cholinesterase [6] it was 0.37 µM.

For the molecule `Cc1ccc(NCCC[C@@H]2CCCN3CCCC[C@H]23)c2c(=O)c3ccccc3sc12`, the IC50 in experiment [2] came to 4.3 µM. Besides, the inhibition in experiment [7] was 26%.

For `Cc1ccc(NCCC[C@@H]2CCCN3CCCC[C@H]23)c2c(=O)c3cc(O)ccc3sc12`, the inhibition in experiment [8] was more than 80%. For the same molecule, the IC50 in experiment [2] came to 2.9 µM; in experiment [5], 7.3 µM.

In the case of `Cc1ccc(NC[C@@H]2CCCN3CCCC[C@H]23)c2c(=O)c3cc(O)ccc3sc12`, the IC50 worked out at 5.9 µM in experiment [2] and 9.1 µM in experiment [5].

`CCN(CC)CCCNc1ccc(N)c2sc3ccc(OC)cc3c(=O)c12`: the inhibition is more than 80% in experiment [8] and 24% in experiment [7]. In experiment [2], this molecule registered an IC50 of 21 µM.

As for `Nc1ccc(NC[C@@H]2CCCN3CCCC[C@H]23)c2c(=O)c3ccccc3sc12`, the values for the IC50 in experiment [2] and in experiment [5] were 14 µM and 8.6 µM, respectively.

Regarding `COc1ccc2sc3c(C)ccc(NC[C@@H]4CCCN5CCCC[C@H]45)c3c(=O)c2c1`, the concentration for half-maximal inhibition (IC50) was determined as 4.3 µM in experiment [2] and 5.5 µM in experiment [5].

As for `COc1ccc2sc3c([N+](=O)[O-])ccc(NCCC[C@@H]4CCCN5CCCC[C@H]45)c3c(=O)c2c1`, the half-inhibitory concentration (IC50) against Acetylcholinesterase [1] was determined as 0.12 µM; in experiment [2], 7.9 µM; on Cholinesterase [3], 7.31 µM; at Acetylcholinesterase [4], 1.75 µM; in experiment [5] it was 3 µM; against Cholinesterase [6] it was 2 µM.

On to `CCN(CC)CCCNc1ccc([N+](=O)[O-])c2sc3ccc(OC)cc3c(=O)c12`, for which the IC50 worked out at 17 µM in experiment [2] and 4.8 µM in experiment [5].

In experiment [2], `Nc1ccc(NCCC[C@@H]2CCCN3CCCC[C@H]23)c2c(=O)c3ccccc3sc12` came in with a half-inhibitory concentration (IC50) of 1.3 µM. Also, the inhibition in experiment [7] worked out at 26%.

Take `Cc1ccc(NC[C@@H]2CCCN3CCCC[C@H]23)c2c(=O)c3ccccc3oc12`: the half-maximal inhibitory concentration (IC50) in experiment [2] worked out at 48 µM. Further, the inhibition in experiment [7] was determined as 35%.

`Cc1ccc(NCC[C@@H]2CCCN3CCCC[C@H]23)c2c(=O)c3cc(O)ccc3sc12`: the IC50 turned out to be 3.2 µM on Acetylcholinesterase [1]; 2.4 µM in experiment [2]; 0.9 µM on Cholinesterase [3]; 4.26 µM at Acetylcholinesterase [4]; 8.9 µM in experiment [5]; 0.16 µM at Cholinesterase [6].

Regarding `O=c1c2ccccc2sc2c([N+](=O)[O-])ccc(NC[C@@H]3CCCN4CCCC[C@H]34)c12`, the IC50 was determined as 20 µM in experiment [2] and 15 µM in experiment [5].

What is called IC50 is the concentration that gives 50% inhibition. The term inhibition denotes the percentage by which the read-out fell short of the control. A lower inhibition goes with a weak effect.
